Converted amounts (≈) assume the structure as drawn. Blank lines part the entries; values can stand above or below the compound they belong to. The source made the active and inactive calls. No cut-off for these calls is given here.
Key:
[1] = Kinetic solubility in pH 7.4 PBS buffer at 250 uM incubated for 1 hr by UPLC/MS analysis; assay type: physicochemical; conditions: read-out: Kinetic_solubility
How it was run: (§1)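 Kinetic aqueous solubility was measured in PBS, pH 7.4. Metabolic stability was measured as t1/2 in mouse plasma and mouse liver microsomes, with microsomal data also given as % compound remaining at 1 h. Values are means of at least two independent experiments, each in two technical replicates.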

[2] = Half life in mouse plasma at 2 uM by LC/MS-MS analysis; assay type: ADME, cell-free; how it was run: as §1
[3] = Half life in mouse liver microsomes at 4.6 uM in presence of NADPH by LC/MS-MS analysis; assay type: ADME, Microsome; how it was run: as §1
[4] = target: T1, Acid ceramidase (Homo sapiens, UniProt Q13510); test: Inhibition of human acid ceramidase using Rbm14-12 fluorogenic substrate incubated for 1 hr by fluorescence assay
T1 sequence (Q13510 whole entry): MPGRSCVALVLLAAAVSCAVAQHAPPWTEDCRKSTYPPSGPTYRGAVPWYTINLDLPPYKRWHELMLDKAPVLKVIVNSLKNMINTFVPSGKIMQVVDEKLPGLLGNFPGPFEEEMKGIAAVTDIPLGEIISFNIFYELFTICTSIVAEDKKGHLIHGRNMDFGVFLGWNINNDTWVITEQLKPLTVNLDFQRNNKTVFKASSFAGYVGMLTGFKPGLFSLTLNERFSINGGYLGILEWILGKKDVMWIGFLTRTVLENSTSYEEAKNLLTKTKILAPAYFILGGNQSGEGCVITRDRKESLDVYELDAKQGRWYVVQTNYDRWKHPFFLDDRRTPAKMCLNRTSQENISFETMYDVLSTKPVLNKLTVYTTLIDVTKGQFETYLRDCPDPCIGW

[5] = target: T2, Acid ceramidase (Homo sapiens) (UniProt Q13510); test: Inhibition of human acid ceramidase at 10 uM using N-lauroyl ceramide incubated for 1 hr by LC/MS analysis relative to control
T2 sequence (whole entry): T1 sequence (Q13510 whole entry)

[6] = target: T1, Acid ceramidase; test: Inhibition of human acid ceramidase
[7] = target: T2, Acid ceramidase (Homo sapiens); test: Inhibition of human acid ceramidase at 1 to 10 uM using N-lauroyl ceramide incubated for 1 hr by LC/MS analysis; conditions: dose 1-10 µM
[8] = Stability in mouse plasma at 2 uM after 120 mins by LC/MS-MS analysis; assay type: ADME, cell-free; conditions: read-out: Stabilty
[9] = Stability in mouse liver microsomes at 4.6 uM in presence of NADPH after 60 mins by LC/MS-MS analysis; assay type: ADME, Microsome; conditions: read-out: Stabilty; how it was run: as §1
[10] = Half life in mouse plasma; assay type: ADME, cell-free; how it was run: as §1
[11] = target: T2, Acid ceramidase (Homo sapiens); test: Inhibition of human acid ceramidase at 5 uM using N-lauroyl ceramide incubated for 1 hr by LC/MS analysis relative to control
[12] = target: T2, Acid ceramidase (Homo sapiens); test: Inhibition of human acid ceramidase using Rbm14-12 fluorogenic substrate incubated for 1 hr by fluorescence assay
[13] = target: T1, Acid ceramidase; test: Inhibition of acid ceramidase in human HL-60 cell lysates; assay type: subcellular
[14] = target: T1, Acid ceramidase; test: Inhibition of acid ceramidase in human HaCaT cell lysates; assay type: subcellular
[15] = target: T1, Acid ceramidase; test: Inhibition of acid ceramidase in human SK-OV-3 cell lysates; assay type: subcellular
[16] = target: T2, Acid ceramidase (Homo sapiens); test: Inhibition of acid ceramidase in human NCI-H460 cells at 25 uM relative to control; assay type: cell-based
[17] = Half life in pH 7 0.01M PBS buffer at 2 uM by LC/MS-MS analysis; assay type: physicochemical
[18] = target: T2, Acid ceramidase (Homo sapiens); test: Irreversible covalent inhibition of human acid ceramidase using N-lauroyl ceramide incubated for 1 hr by LC/MS analysis

Structure (SMILES): CC(C)CNC(=O)n1cc(-c2ccc(F)cc2C2CCN(C)CC2)oc1=O
inhibition [5]: 38%

Structure (SMILES): CCCCCCCCCCCCCCC[C@@H](O)[C@H](CO)NC(=O)CBr
IC50 [6]: 52 nM

Structure (SMILES): O=C(NCCCCc1ccccc1)N1C[C@@H](c2ccccc2)OC1=O
inhibition [7]: inactive

Structure (SMILES): CN1CCC(c2cc(F)ccc2-c2cn(C(=O)NCCCCc3ccccc3)c(=O)o2)CC1
solubility kinetic at 1 h, 250 µM [1]: 60 µM (≈ 27.1 µg/mL) | t1/2 [2]: > 2 h | remaining at 2 h, 2 µM [8]: 54% | t1/2 [3]: > 1 h | remaining at 1 h, 4.6 µM [9]: 51% | IC50 ([4]; read-out: IC50): 337 nM

Structure (SMILES): CCCCCCNC(=O)n1nc(C)cc1C(F)(F)F
IC50 [6]: 14 nM | half-life [10]: 9 min

Structure (SMILES): CN1CCC(c2cccc(-c3cn(C(=O)NCCCCc4ccccc4)c(=O)o3)c2)CC1
solubility kinetic at 1 h, 250 µM [1]: 70 µM (≈ 30.3 µg/mL) | t1/2 [2]: > 2 h | remaining at 2 h, 2 µM [8]: 73% | t1/2 [3]: 0.5 h | IC50 ([4]; read-out: IC50): 153 nM

Structure (SMILES): CCOCCNC(=O)n1cc(-c2ccccc2)oc1=O
solubility kinetic at 1 h, 250 µM [1]: 20 µM (≈ 5.53 µg/mL) | t1/2 [2]: 1.33 h | t1/2 [3]: < 0.083 h | IC50 ([4]; read-out: IC50): 2040 nM

Structure (SMILES): CN(CCCCc1ccccc1)C(=O)n1cc(-c2ccccc2)oc1=O
inhibition [7]: inactive

Structure (SMILES): O=C(Nc1ccccc1)n1cc(-c2ccccc2)oc1=O
inhibition [11]: 20%

Structure (SMILES): CN1CCC(c2cc(F)ccc2-c2c[nH]c(=O)o2)CC1
inhibition [12]: inactive

Structure (SMILES): Cc1oc(=O)n(C(=O)NCCCCc2ccccc2)c1-c1ccccc1
IC50 ([4]; read-out: IC50): 42 nM

Structure (SMILES): O=C(NCCCCc1ccccc1)n1c(-c2ccc(Cl)cc2)coc1=O
IC50 ([4]; read-out: IC50): 5 nM

Structure (SMILES): CCCCCNC(=O)n1cc(-c2ccccc2)oc1=O
solubility kinetic at 1 h, 250 µM [1]: < 1 µM | t1/2 [2]: > 2 h | remaining at 2 h, 2 µM [8]: 60% | t1/2 [3]: < 0.083 h | IC50 ([4]; read-out: IC50): 39 nM

Structure (SMILES): CCCCCCNC(=O)n1cc(Cl)c(=O)n(C(=O)OCC(C)C)c1=O
IC50 [6]: 12.8 nM

Structure (SMILES): N=C(N)Nc1ccc(CC(=O)Oc2ccc(-c3ccccc3)cc2)cc1
IC50 [6]: 52000 nM

Structure (SMILES): O=C(NCCCCc1ccccc1)N1C[C@H](c2ccccc2)OC1=O
inhibition [7]: inactive

Structure (SMILES): CCCCCNC(=O)n1cc(-c2ccc(F)c(C3CCN(C)CC3)c2)oc1=O
IC50 ([4]; read-out: IC50): 1920 nM

Structure (SMILES): CCC(C)NC(=O)n1cc(-c2ccccc2)oc1=O (racemic)
inhibition [5]: 21%

Structure (SMILES): COCCCNC(=O)n1cc(-c2ccccc2)oc1=O
inhibition [5]: 53%

Structure (SMILES): CCCCCNC(=O)n1c(-c2ccccc2)coc1=O
IC50 ([4]; read-out: IC50): 25 nM

Structure (SMILES): CN1CCC(c2cn(C(=O)NCCCCc3ccccc3)c(=O)o2)CC1
IC50 ([4]; read-out: IC50): 1400 nM

Structure (SMILES): CC(C)CNC(=O)n1cc(-c2ccc(F)c(C3CCN(C)CC3)c2)oc1=O
inhibition [5]: 26%

Structure (SMILES): CCCCCCCCCCCCCC(=O)N[C@H](C)[C@@H](O)c1ccccc1
IC50 [13]: > 500000 nM | IC50 [14]: 500000 nM

Structure (SMILES): CCCCCCCCCCCCCC(=O)NCC(O)c1ccccc1 (centres undefined)
IC50 [6]: 1290 nM

Structure (SMILES): O=C(CCCCCc1ccccc1)n1cc(-c2ccccc2)oc1=O
inhibition [7]: inactive

Structure (SMILES): Cc1c(-c2ccccc2)oc(=O)n1C(=O)NCCCCc1ccccc1
IC50 ([4]; read-out: IC50): 69 nM

Structure (SMILES): O=C(OCCCCc1ccccc1)n1cc(-c2ccccc2)oc1=O
inhibition [7]: inactive

Structure (SMILES): CCCCCCNC(=O)n1cc(F)c(=O)n(C(=O)OCC(C)C)c1=O
IC50 [6]: 7.7 nM

Structure (SMILES): COc1ccc(/C=C/C(=O)c2c(-c3ccccc3)c3ccccc3[nH]c2=O)cc1
IC50 [6]: 28000 nM | IC50 [15]: 28000 nM | inhibition [16]: 44%

Structure (SMILES): CC(C)CNC(=O)n1cc(-c2ccccc2)oc1=O
solubility kinetic at 1 h, 250 µM [1]: < 1 µM | t1/2 [2]: > 2 h | remaining at 2 h, 2 µM [8]: 70% | t1/2 [3]: 0.833 h | IC50 ([4]; read-out: IC50): 1700 nM

Structure (SMILES): O=C(NCCCCc1ccccc1)n1c(-c2ccccc2)coc1=O
half-life at 2 µM [17]: 0.167 h

Structure (SMILES): CCCCCCCC/C=C\CCCCCCCC(=O)NCCO [OLEOYLETHANOLAMIDE]
IC50 [6]: 500000 nM

Structure (SMILES): O=c1[nH]cc(-c2ccccc2)o1
IC50 [4]: Not Active

Second part, the compound after the results:

solubility kinetic at 1 h, 250 µM [1]: < 1 µM | t1/2 [2]: 0.667 h | t1/2 [3]: 0.167 h | IC50 ([4]; read-out: IC50): 25 nM
Structure (SMILES): O=C(NCCCCc1ccccc1)n1cc(-c2ccccn2)oc1=O

solubility kinetic at 1 h, 250 µM [1]: 30 µM (≈ 13.5 µg/mL) | t1/2 [2]: > 2 h | remaining at 2 h, 2 µM [8]: 80% | t1/2 [3]: > 1 h | remaining at 1 h, 4.6 µM [9]: 70% | IC50 ([4]; read-out: IC50): 341 nM
Structure (SMILES): CN1CCC(c2cc(-c3cn(C(=O)NCCCCc4ccccc4)c(=O)o3)ccc2F)CC1

IC50 ([4]; read-out: IC50): 177 nM
Structure (SMILES): COc1ccccc1-c1cn(C(=O)NCCCCc2ccccc2)c(=O)o1

IC50 ([4]; read-out: IC50): 44 nM
Structure (SMILES): O=C(NCCCCc1ccccc1)n1cc(-c2cscn2)oc1=O

IC50 ([4]; read-out: IC50): 37 nM
Structure (SMILES): O=C(NCCCCc1ccccc1)n1cc(-c2cnc3ccccc3n2)oc1=O

solubility kinetic at 1 h, 250 µM [1]: < 1 µM | t1/2 [2]: 0.5 h | t1/2 [3]: > 1 h | remaining at 1 h, 4.6 µM [9]: 75% | IC50 ([4]; read-out: IC50): 18 nM
Structure (SMILES): O=C(NCCCCc1ccccc1)n1cc(-c2ccncc2)oc1=O

IC50 ([4]; read-out: IC50): 83 nM
Structure (SMILES): O=C(NCCCCc1ccccc1)n1cc(-c2ccc(Cl)cc2)oc1=O

IC50 ([4]; read-out: IC50): 92 nM
Structure (SMILES): Cn1nc(-c2cn(C(=O)NCCCCc3ccccc3)c(=O)o2)c2ccccc21

IC50 ([4]; read-out: IC50): 400 nM
Structure (SMILES): COc1ccc(-c2cn(C(=O)NCCCCc3ccccc3)c(=O)o2)cc1

solubility kinetic at 1 h, 250 µM [1]: < 1 µM | t1/2 [2]: 1.5 h | t1/2 [3]: 1 h | IC50 ([4]; read-out: IC50): 185 nM
Structure (SMILES): O=C(NCCCCc1ccccc1)n1cc(-c2ccc(F)cc2)oc1=O

solubility kinetic at 1 h, 250 µM [1]: < 1 µM | t1/2 [2]: > 2 h | remaining at 2 h, 2 µM [8]: 64% | t1/2 [3]: 0.5 h | IC50 ([4]; read-out: IC50): 341 nM
Structure (SMILES): COc1cccc(-c2cn(C(=O)NCCCCc3ccccc3)c(=O)o2)c1

solubility kinetic at 1 h, 250 µM [1]: < 1 µM | t1/2 [2]: 0.667 h | t1/2 [3]: 1 h | IC50 ([4]; read-out: IC50): 32 nM
Structure (SMILES): O=C(NCCCCc1ccccc1)n1cc(-c2cnccn2)oc1=O

solubility kinetic at 1 h, 250 µM [1]: < 1 µM | t1/2 [2]: > 2 h | remaining at 2 h, 2 µM [8]: 64% | t1/2 [3]: > 1 h | remaining at 1 h, 4.6 µM [9]: 74% | IC50 ([4]; read-out: IC50): 80 nM
Structure (SMILES): COc1cc(-c2cn(C(=O)NCCCCc3ccccc3)c(=O)o2)ccc1F

solubility kinetic at 1 h, 250 µM [1]: < 1 µM | t1/2 [2]: 1 h | t1/2 [3]: > 1 h | remaining at 1 h, 4.6 µM [9]: 55% | IC50 ([4]; read-out: IC50): 70 nM
Structure (SMILES): O=C(NCCCCc1ccccc1)n1cc(-c2cccnc2)oc1=O

half-life at 2 µM [17]: > 12 h | inhibition [18]: Dose-dependent effect | solubility kinetic at 1 h, 250 µM [1]: < 1 µM | t1/2 [2]: < 0.083 h | t1/2 [3]: 0.667 h | IC50 ([4]; read-out: IC50): 90 nM
Structure (SMILES): O=C(NCCCCc1ccccc1)n1cc(-c2ccccc2)oc1=O

IC50 ([4]; read-out: IC50): 59 nM
Structure (SMILES): O=C(NCCCCc1ccccc1)n1cc(-c2nccs2)oc1=O

Source: ChEMBL document CHEMBL4706633, “Design, Synthesis, and Biological Evaluation of a Series of Oxazolone Carboxamides as a Novel Class of Acid Ceramidase Inhibitors” (J Med Chem, 2020)
